From PubChem
An excerpt weighted towards active compounds, which were near 1.8% of everything screened.
STAT3 blocker: reduces IL-6 driven STAT3 reporter signal; actives 0.89% (n = 190,000); U3A cells, IL-6 STAT3-luciferase reporter, luminescence; host cell line lacks STAT1; AID 862; inhibition, % at 5.5 µM;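 active = inhibition above the mean inhibition across all screened compounds plus 3 SD, cut at about 44% in these data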;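 also: 0% = DMSO only wells and 100% = 100 µM nifuroxazide control wells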
PPC-1+TRAIL kill: compounds killing PPC-1 cancer cells with TRAIL present (potentiator screen, no TRAIL-free arm) | PPC-1 cells + TRAIL, ATPLite viability luminescence | cell killing (% activity), % at 4 µM or 5 µM | actives 0.41% (n = 220,000);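 active = cell killing above 50% in the first pass at 4 µM, then a duplicate retest at 5 µM averaging 50% or more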;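 also: plate controls were cells with TRAIL plus DMSO for no effect and medium-only wells lacking cells for full effect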
STAT3 activator: increases IL-6 driven STAT3 reporter signal; activation (% of control), % at 5.6 µM; actives 0.91% (n = 190,000); U3A cells, IL-6 STAT3-luciferase reporter, luminescence; 100% = signal with IL-6 EC80 alone; AID 871;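 active = activation above the screen-wide mean of compound activation plus 3 SD, cut at about 130% in these data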;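 also: 0% = background luminescence of wells with medium and substrate only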
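Material: STAT3-luciferase reporter U3A cells. Controls: IL-6-treated wells, 100% activation. Read-out: % activation versus median of IL-6-stimulated wells. Probe or stimulus: IL-6 stimulus at 33 ng/mL final. Timing: compound 1 h, then IL-6 6 h at 37 °C. Signal: reporter luminescence signal.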
STAT1 inh-1: inhibitors of IFN-gamma induced STAT1 signaling. NIH 3T3 STAT1-luciferase reporter, luminescence. inhibition, % at 5.5 µM. actives 0.35% (n = 200,000). AID 920;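 active = inhibition above a set limit, the mean inhibition across all tested compounds plus 3 SD, cut at about 34% in these data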;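 also: 0% = IFN-gamma with DMSO and 100% = IFN-gamma with 300 µM nifuroxazide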
TRAIL sens C8: caspase-8 TRAIL sensitization | NB7+C8 cells + TRAIL, ATPlite viability luminescence | inhibition (viability loss, TRAIL sensitization), % at 10 µM | actives 1% (n = 360,000) | AID 624354;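 active = compounds causing at least 50% loss of cell viability in the single-dose screen, relative to plate controls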
STAT1 inh-2: STAT1 inhibition, confirmation assay | shares compounds with STAT1 inh-1 | NIH 3T3 STAT1-luciferase reporter, IFN-gamma, luminescence | actives 55% (n = 200) | inhibition, % at 5.5 µM;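 active = triplicate mean inhibition exceeding the hit cutoff computed for the primary STAT1 screen, cut at about 35% in these data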;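 also: 0% = DMSO with IFN-gamma and 100% = 300 µM nifuroxazide with IFN-gamma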
NFkB inh STAT1ct: NF-kappaB inhibition in STAT1 inhibitor counter-screen | actives 30% (n = 200) | shares compounds with STAT1 inh-1 | inhibition, % at 5.7 µM | HEK293T NF-kB luciferase reporter, TNF-alpha induced, luminescence;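 active = inhibition above the mean of solvent-only control wells plus 3 SD of those wells, cut at about 15% in these data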;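 also: 0% = DMSO with TNF-alpha and 100% = MG-132 control with TNF-alpha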
STAT3 inh STAT1c: STAT3 inhibition in STAT1 inhibitor counter-screen; inhibition, % at 5.7 µM; U3A cells, IL-6 STAT3 luciferase reporter, luminescence; cells lacking STAT1; shares compounds with STAT1 inh-1; AID 1310; actives 20% (n = 200);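 active = inhibition above the mean of solvent-only control wells plus 3 SD, set per campaign, cut at about 25% in these data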;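 also: 0% = IL-6 plus DMSO and 100% = IL-6 plus nifuroxazide control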
An asterisk follows results filed as active; . = not tested or not shown.

SMILES | STAT3 blocker | PPC-1+TRAIL kill | STAT3 activator | STAT1 inh-1 | TRAIL sens C8 | STAT1 inh-2 | NFkB inh STAT1ct | STAT3 inh STAT1c
CCC(=O)c1ccccc1OCCCN1CCC(Cc2ccccc2)CC1 | . | . | . | . | -4 | . | . | .
Cc1ccc(/C=C2\SC(=S)N(CCCC(=O)Nc3ccccn3)C2=O)cc1 | 43 | 20 | 65 | 38* | 10 | 40* | 44* | 46*
Cn1nnnc1Sc1ncnc2scc(-c3ccc(Br)cc3)c12 | . | . | . | . | 37 | . | . | .
CC(C)(C)C(=O)Cn1ncc(Cl)c(Cl)c1=O | 13 | 13 | 98 | 13 | 8 | . | . | .
CCOC(=O)c1c(C)c(C)n2c1NC(=O)C2 | . | . | . | . | -12 | . | . | .
CC1(C)Cc2c(ccc3ccccc23)C2=C(C(=O)N3CCCC3)C(=O)C(=O)N21 | 6 | 14 | 96 | 41* | -9 | 41* | 5 | 0
CCOC(=O)CS(=O)(=O)c1nc(-c2ccc(F)cc2)cc(C(F)(F)F)n1 | 9 | 9 | 98 | 34* | -3 | 46* | 22* | 13
Cc1[nH]c2ccccc2c1CCC(N)=O | -2 | 9 | 105 | -7 | -1 | . | . | .
COC(=O)CCS(=O)(=O)c1nc(-c2ccccc2)cc(C(F)(F)F)n1 | 13 | 1 | 92 | 38* | 6 | 42* | -14 | 4
CCOC(=O)N1CCC(N2C(=O)c3ccccc3C2Nc2cccnc2)CC1 (stereo not given) | 3 | 20 | 98 | 34* | 8 | 28 | 5 | 6
COc1cc(C(=O)OCC(=O)Nc2sccc2C(N)=O)cc(OC)c1OC | 28 | 16 | 80 | 42* | -26 | -4 | 0 | 6
C[C@@H]1CN([C@@H](C)CO)C(=O)c2cc(Br)cnc2O[C@@H]1CN(C)Cc1cncnc1 | . | . | . | . | -5 | . | . | .
O=C(c1ccc(CSc2nc3ccncc3[nH]2)cc1)N1CCN(c2cccc(Cl)c2)CC1 | 27 | 9 | 77 | 16 | -9 | . | . | .
O=C(c1ccc2c(c1)N(Cc1ccccc1)C(=O)c1ccccc1S2)N1CCCC1 | 15 | 7 | 96 | 52* | -6 | 45* | 10 | -52
O=C(c1ccco1)N1CCN(c2ncnc3c2[nH]c2ccccc23)CC1 | -32 | 17 | 131 | 44* | . | 47* | 14 | 5
COc1ccc(-n2c(SCc3cccnc3)nc3c(c2=O)SCC3)cc1OC | 8 | 34 | 94 | 45* | -2 | 35* | 10 | -23
Cc1ccc(C(=O)O/N=C(\N)Cc2ccc([N+](=O)[O-])cc2)c(Cl)c1 | . | 0 | . | . | -1 | . | . | .
CCC(=O)Nc1ccc(-c2nc3ccccc3c(=O)o2)cc1 | 32 | 41 | 76 | 39* | 48 | 19 | 14 | -3
CC(C)NC(=O)C1(C)CCN1CCC(=O)c1ccccc1 (stereo not given) | . | . | . | . | -14 | . | . | .
O=C(c1ccco1)N1CCN(c2ncnc3c2[nH]c2ccc(Br)cc23)CC1 | 18 | 16 | 86 | 37* | 6 | 37* | 4 | 0
Nc1ccc(-c2nc3c(Cl)cc(N)cc3[nH]2)cc1 | 26 | 3 | 79 | 41* | 2 | 30 | 35* | 28*
CCN(CC)S(=O)(=O)c1ccc(N2CCOCC2)c(NC(=O)c2cc(-c3ccccn3)nc3ccccc23)c1 | 17 | 26 | 92 | 66* | 41 | 46* | -3 | 19
O=C(c1ccco1)N1CCN(c2ccnc3cc(Cl)ccc23)CC1 | 11 | 24 | 98 | 35* | 22 | 43* | 24* | -8
Cc1ccc(CNC(=O)CC(C)S(=O)(=O)c2ccc3c(c2)NC(=O)CS3)o1 (stereo not given) | . | . | . | . | -2 | . | . | .
O=C1c2ccccc2-c2nc3ccccc3cc21 | . | . | . | . | 48 | . | . | .
SMILES | STAT3 blocker | PPC-1+TRAIL kill | STAT3 activator | STAT1 inh-1 | TRAIL sens C8 | STAT1 inh-2 | NFkB inh STAT1ct | STAT3 inh STAT1c
C=C(C)C(=O)Oc1ccc(N=Nc2ccc(C)cc2)ccc1=O | . | . | . | . | 16 | . | . | .
Cc1ccc(C(O)c2ncc(-c3ccccc3Cl)[nH]2)cc1F (stereo not given) | . | . | . | . | -1 | . | . | .
COc1ccc(CNC(=O)C(c2ccc(C)cc2)N(Cc2cccs2)C(=O)c2ccc3c(c2)OCCO3)cc1 (stereo not given) | 11 | -7 | 96 | 38* | 20 | 23 | -7 | -5
O=C(O)C(Cc1ccccc1)N=Cc1c(O)c2ccccc2oc1=O (stereo not given) | 10 | 3 | 95 | 41* | -3 | 19 | -5 | -24
CCOC(=O)N1CCN(C(=O)c2ccc(-n3c(=S)[nH]c4ccccc4c3=O)cc2)CC1 | 20 | -4 | 86 | 60* | -9 | 48* | 8 | 9
O=C(NC(=S)NC(c1ccccc1)c1ccncc1)c1ccccc1 (stereo not given) | 20 | 23 | 85 | 62* | 6 | 57* | 20* | 10
Cc1cccc(N(Cc2ccccc2)C(=O)CCl)c1 | 37 | 7 | 72 | 35* | 96* | 29 | 12 | 29*
O=C(COC(=O)Cc1c[nH]c2ccccc12)Nc1cccc(Br)c1 | . | . | . | . | -9 | . | . | .
COc1cc(CN2CCCC(C(=O)N3CCc4ccccc4C3)C2)cc(OC)c1OC (stereo not given) | . | . | . | . | 12 | . | . | .
O=C1CCCN1CCCNS(=O)(=O)c1ccc(F)c(F)c1 | . | . | . | . | -9 | . | . | .
O=C(CSc1nn(-c2ccccc2)c(=S)s1)Nn1cnnc1 | 6 | 15 | 100 | -1 | 4 | . | . | .
CCOc1ccc(-c2nc(CSCC(=O)NCc3ccco3)c(C)o2)cc1 | 0 | -6 | 103 | 90* | 4 | 91* | 49* | 1
CCOC(=O)[C@]12CCCC=C1N(CCc1ccc(OC)c(OC)c1)C(=O)[C@H](CC(=O)N1CCSCC1)C2 | . | . | . | . | 17 | . | . | .
Cc1ccc(CSC2=Nc3ccccc3C3=NC(=O)CN23)cc1 | 16 | 25 | 90 | -16 | 12 | . | . | .
COc1ccc(S(=O)(=O)N2CCCCCC2)cc1NC(=O)CN(C)Cc1ccc2c(c1)OCO2 | . | . | . | . | 20 | . | . | .
Cc1ccccc1CNC(=O)C(=O)NCCC1CCCCN1S(=O)(=O)c1cccs1 (stereo not given) | . | . | . | . | 15 | . | . | .
CCCn1nc(C(=O)OCC(=O)c2c(N)n(C)c(=O)n(C)c2=O)c2ccccc2c1=O | 14 | -8 | 92 | 49* | 19 | 31 | 4 | -2
